{
  "source": "ChEMBL document CHEMBL4396947",
  "about": "“Synthesis and characterization of novel isoform-selective IP6K1 inhibitors” (Bioorg Med Chem Lett, 2019)",
  "key": {"[1]": {"assay": "Half life in human microsomes at 1 uM in presence of NADPH", "type": "ADME, Microsome"}, "[2]": {"target": "T1, Inositol hexakisphosphate kinase 3 (Homo sapiens, UniProt Q96PC2)", "T1 sequence (Q96PC2 whole entry, canonical isoform)": "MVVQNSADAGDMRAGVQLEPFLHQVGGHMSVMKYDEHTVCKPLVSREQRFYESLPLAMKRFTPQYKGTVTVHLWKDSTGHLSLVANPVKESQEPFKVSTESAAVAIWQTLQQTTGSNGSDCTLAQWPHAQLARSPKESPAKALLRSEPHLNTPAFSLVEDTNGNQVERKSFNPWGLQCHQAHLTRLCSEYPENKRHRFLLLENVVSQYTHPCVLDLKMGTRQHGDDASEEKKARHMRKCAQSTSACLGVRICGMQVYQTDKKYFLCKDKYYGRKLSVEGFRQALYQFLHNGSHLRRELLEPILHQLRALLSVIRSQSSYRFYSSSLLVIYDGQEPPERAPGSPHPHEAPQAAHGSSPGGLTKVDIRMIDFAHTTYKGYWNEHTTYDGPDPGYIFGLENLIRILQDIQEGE", "assay": "Inhibition of IP6K3 (unknown origin) in presence of ATP at Km concentration by Cheng-Prusoff equation analysis", "method_in_brief": "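Purified IP6K isoforms run in the ADP-Glo Max kinase assay with 1 mM ATP. Measured IC50 values converted to Ki with the Cheng-Prusoff equation.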"}, "[3]": {"target": "T1, Inositol hexakisphosphate kinase 3", "assay": "Inhibition of IP6K3 (unknown origin) incubated for 120 mins using IP6 as substrate in presence of ATP by ADP-Glo reagent based luminescence assay", "method_in_brief": "(§1)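 Luminescent ADP-Glo Max format adapted for IP6K, with purified enzyme and ATP at 1 mM, which is consumed as the kinase reaction proceeds. IC50 taken from the resulting inhibition data.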"}, "[4]": {"target": "Inositol hexakisphosphate kinase 1 (Homo sapiens, UniProt Q92551)", "sequence (Q92551 whole entry)": "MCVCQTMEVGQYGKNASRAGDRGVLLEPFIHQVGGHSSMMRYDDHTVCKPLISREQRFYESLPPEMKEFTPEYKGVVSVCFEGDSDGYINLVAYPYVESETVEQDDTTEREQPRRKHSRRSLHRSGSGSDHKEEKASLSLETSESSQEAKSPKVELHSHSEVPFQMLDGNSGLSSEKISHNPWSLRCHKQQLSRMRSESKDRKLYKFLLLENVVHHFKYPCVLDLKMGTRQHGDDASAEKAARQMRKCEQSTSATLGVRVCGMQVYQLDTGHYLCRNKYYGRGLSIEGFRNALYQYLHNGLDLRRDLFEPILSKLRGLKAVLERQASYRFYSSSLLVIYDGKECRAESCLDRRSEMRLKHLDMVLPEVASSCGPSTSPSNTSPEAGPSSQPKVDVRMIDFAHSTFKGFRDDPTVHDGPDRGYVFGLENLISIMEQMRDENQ", "assay": "Inhibition of IP6K1 (unknown origin) incubated for 30 mins using IP6 as substrate in presence of ATP by ADP-Glo reagent based luminescence assay", "settings": "read-out: IC50", "method_in_brief": "as §1"}, "[5]": {"species": "Homo sapiens", "assay": "Inhibition of recombinant full-length human AURKA I31F mutant assessed as residual activity at 10 uM using LRRASLG as substrate incubated for 40 mins in presence of [gamma-33P]ATP at Km concentration by radiometric assay relative to control"}, "[6]": {"target": "CDK6/cyclin D3 (Homo sapiens) (UniProt P30281+Q00534)", "assay": "Inhibition of human full length recombinant CDK6/cyclinD3 assessed as residual activity at 10 uM using Histone H1 as substrate incubated for 40 mins in presence of [gamma-33P]ATP at Km concentration by radiometric assay relative to control", "type": "protein-complex assay"}, "[7]": {"target": "Casein kinase I isoform gamma-1 (Homo sapiens) (UniProt Q9HCP0)", "assay": "Inhibition of recombinant human CK1gamma1 (25 to 355 residues) assessed as residual activity at 10 uM using KRRRALS(p)VAS as substrate incubated for 40 mins in presence of [gamma-33P]ATP at Km concentration by radiometric assay relative to control"}, "[8]": {"system": "RAF proto-oncogene serine/threonine-protein kinase (Homo sapiens), P04049 [Y340D,Y341D]", "assay": "Inhibition of recombinant human c-RAF Y340D/Y341D double mutant (360 to end residues) assessed as residual activity at 10 uM using inactive MEK1 as substrate incubated for 40 mins in presence of [gamma-33P]ATP at Km concentration by radiometric assay relative to control"}, "[9]": {"target": "Ephrin type-B receptor 4 (Homo sapiens) (UniProt P54760)", "assay": "Inhibition of recombinant human EPHB4 (561 to end residues) assessed as residual activity at 10 uM using poly (Glu,Tyr) 4:1 as substrate incubated for 40 mins in presence of [gamma-33P]ATP at Km concentration by radiometric assay relative to control"}, "[10]": {"target": "Vascular endothelial growth factor receptor 2 (Homo sapiens) (UniProt P35968)", "sequence (P35968 whole entry)": "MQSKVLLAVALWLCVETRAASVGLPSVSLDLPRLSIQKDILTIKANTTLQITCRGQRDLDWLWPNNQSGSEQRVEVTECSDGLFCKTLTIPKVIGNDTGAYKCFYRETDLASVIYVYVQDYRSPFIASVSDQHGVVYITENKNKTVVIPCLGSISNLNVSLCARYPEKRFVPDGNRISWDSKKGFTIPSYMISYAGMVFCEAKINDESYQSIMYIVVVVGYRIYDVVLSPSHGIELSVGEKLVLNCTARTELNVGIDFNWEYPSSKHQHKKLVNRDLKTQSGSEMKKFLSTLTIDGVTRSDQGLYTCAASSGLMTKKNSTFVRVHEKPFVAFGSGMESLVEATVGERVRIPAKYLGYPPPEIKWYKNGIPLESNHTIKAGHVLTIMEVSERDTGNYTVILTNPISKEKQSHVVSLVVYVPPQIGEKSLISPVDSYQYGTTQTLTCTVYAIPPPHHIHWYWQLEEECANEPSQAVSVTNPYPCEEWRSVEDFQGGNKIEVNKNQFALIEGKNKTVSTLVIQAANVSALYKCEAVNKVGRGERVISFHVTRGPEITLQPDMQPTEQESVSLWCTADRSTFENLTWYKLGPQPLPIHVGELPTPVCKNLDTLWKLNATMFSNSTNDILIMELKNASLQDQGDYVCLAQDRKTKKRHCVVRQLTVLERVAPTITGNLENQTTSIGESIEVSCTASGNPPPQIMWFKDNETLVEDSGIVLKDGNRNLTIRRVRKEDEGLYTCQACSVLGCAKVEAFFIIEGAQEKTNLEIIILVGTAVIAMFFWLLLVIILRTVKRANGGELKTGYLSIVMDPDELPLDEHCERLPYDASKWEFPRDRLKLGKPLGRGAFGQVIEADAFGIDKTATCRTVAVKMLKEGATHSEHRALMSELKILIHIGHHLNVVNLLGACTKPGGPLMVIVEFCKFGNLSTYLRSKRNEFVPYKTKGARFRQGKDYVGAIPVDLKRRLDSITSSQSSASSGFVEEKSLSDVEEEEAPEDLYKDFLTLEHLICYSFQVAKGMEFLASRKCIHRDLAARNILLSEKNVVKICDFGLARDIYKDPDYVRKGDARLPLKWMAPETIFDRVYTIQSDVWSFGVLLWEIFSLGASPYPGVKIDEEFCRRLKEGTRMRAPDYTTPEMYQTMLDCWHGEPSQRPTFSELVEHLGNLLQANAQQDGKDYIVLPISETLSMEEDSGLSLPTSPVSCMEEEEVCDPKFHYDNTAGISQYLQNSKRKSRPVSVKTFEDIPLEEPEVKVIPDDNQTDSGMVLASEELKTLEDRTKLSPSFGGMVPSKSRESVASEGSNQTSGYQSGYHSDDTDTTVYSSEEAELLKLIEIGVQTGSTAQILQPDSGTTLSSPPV", "assay": "Inhibition of human recombinant KDR (790 to end residues) assessed as residual activity at 10 uM using myelin basic protein as substrate incubated for 40 mins in presence of [gamma-33P]ATP at Km concentration by radiometric assay relative to control"}, "[11]": {"target": "Tyrosine-protein kinase Lyn (Homo sapiens) (UniProt P07948)", "sequence (P07948 2-512 limits assumed)": "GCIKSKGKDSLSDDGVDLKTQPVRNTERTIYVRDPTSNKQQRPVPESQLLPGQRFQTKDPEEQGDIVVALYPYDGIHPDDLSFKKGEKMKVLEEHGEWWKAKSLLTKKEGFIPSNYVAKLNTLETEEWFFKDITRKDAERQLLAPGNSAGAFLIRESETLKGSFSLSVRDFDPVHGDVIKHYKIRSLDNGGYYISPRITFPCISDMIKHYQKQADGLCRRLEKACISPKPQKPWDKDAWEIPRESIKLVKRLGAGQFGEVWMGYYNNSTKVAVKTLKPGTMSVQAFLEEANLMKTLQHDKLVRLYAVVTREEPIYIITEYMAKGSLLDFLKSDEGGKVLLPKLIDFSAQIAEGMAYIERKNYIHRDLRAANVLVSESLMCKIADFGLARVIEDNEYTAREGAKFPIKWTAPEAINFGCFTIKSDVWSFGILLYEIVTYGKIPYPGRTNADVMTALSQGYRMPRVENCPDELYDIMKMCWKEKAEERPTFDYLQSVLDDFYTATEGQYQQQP", "assay": "Inhibition of full length recombinant human LYN assessed as residual activity at 10 uM using poly (Glu,Tyr) 4:1 as substrate incubated for 40 mins in presence of [gamma-33P]ATP at Km concentration by radiometric assay relative to control"}, "[12]": {"target": "Serine/threonine-protein kinase 4 (Homo sapiens) (UniProt Q13043)", "sequence (Q13043 whole entry)": "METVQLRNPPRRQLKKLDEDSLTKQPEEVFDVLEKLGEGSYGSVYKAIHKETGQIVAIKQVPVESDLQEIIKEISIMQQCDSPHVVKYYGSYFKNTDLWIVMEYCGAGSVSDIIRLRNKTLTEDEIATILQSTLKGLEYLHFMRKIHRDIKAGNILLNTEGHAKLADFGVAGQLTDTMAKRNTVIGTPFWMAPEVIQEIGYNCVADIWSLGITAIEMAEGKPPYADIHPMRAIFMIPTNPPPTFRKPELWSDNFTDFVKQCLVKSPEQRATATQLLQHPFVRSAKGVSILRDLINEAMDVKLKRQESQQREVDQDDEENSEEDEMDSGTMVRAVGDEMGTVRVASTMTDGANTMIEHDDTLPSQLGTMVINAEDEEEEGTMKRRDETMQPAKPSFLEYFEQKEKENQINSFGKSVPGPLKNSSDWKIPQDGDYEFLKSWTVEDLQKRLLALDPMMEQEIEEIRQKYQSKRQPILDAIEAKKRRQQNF", "assay": "Inhibition of full length recombinant human MST1 assessed as residual activity at 10 uM using KKSRGDYMTMQIG as substrate incubated for 40 mins in presence of [gamma-33P]ATP at Km concentration by radiometric assay relative to control"}, "[13]": {"system": "Ribosomal protein S6 kinase beta-1 (Homo sapiens), P23443 [T412E]", "sequence (P23443 whole entry T412E, looked up, the tested form may be a part)": "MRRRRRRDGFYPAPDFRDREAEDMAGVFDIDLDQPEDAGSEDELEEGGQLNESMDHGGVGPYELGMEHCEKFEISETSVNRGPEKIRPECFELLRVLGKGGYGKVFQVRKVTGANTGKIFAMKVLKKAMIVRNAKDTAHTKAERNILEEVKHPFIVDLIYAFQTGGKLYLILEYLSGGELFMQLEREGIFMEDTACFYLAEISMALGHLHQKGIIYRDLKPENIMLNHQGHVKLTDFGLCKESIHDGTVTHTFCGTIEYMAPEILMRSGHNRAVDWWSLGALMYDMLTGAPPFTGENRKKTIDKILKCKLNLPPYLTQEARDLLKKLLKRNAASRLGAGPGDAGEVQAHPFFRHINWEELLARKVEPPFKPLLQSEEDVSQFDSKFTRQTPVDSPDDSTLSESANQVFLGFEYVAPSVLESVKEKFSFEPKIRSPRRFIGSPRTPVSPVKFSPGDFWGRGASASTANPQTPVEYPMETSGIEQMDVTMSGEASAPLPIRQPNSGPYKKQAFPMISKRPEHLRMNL", "assay": "Inhibition of recombinant human p70S6K T412E mutant (1 to 421 residues) assessed as residual activity at 10 uM incubated for 40 mins in presence of [gamma-33P]ATP at Km concentration by radiometric assay relative to control"}, "[14]": {"species": "Homo sapiens", "assay": "Inhibition of recombinant human PKBalpha S478G mutant assessed as residual activity at 10 uM using GRPRTSSFAEGKK as substrate incubated for 40 mins in presence of [gamma-33P]ATP at Km concentration by radiometric assay relative to control"}, "[15]": {"target": "cGMP-dependent protein kinase 1 (Homo sapiens) (UniProt Q13976)", "sequence (Q13976 whole entry)": "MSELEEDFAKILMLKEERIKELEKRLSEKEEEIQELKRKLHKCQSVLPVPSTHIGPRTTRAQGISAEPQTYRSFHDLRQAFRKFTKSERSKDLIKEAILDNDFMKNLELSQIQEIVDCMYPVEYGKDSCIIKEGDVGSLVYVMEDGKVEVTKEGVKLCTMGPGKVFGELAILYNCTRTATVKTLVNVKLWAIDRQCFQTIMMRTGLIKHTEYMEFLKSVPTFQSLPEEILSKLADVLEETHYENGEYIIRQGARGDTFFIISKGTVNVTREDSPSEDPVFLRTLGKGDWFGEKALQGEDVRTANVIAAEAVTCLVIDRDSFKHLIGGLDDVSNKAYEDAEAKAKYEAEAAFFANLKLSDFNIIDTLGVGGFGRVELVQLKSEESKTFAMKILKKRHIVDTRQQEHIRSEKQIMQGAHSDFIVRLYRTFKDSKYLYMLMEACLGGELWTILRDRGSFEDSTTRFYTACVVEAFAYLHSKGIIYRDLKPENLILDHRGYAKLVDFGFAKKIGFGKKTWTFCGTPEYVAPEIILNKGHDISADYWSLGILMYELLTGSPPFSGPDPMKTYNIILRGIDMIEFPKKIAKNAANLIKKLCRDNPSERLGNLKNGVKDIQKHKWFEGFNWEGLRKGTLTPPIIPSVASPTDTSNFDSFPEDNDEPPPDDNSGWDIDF", "assay": "Inhibition of recombinant full length human PKG1alpha assessed as residual activity at 10 uM using RRRLSFAEPG as substrate incubated for 40 mins in presence of [gamma-33P]ATP at Km concentration by radiometric assay relative to control"}, "[16]": {"target": "Serine/threonine-protein kinase PLK3 (Homo sapiens) (UniProt Q9H4B4)", "sequence (Q9H4B4 whole entry, looked up, the tested form may be a part)": "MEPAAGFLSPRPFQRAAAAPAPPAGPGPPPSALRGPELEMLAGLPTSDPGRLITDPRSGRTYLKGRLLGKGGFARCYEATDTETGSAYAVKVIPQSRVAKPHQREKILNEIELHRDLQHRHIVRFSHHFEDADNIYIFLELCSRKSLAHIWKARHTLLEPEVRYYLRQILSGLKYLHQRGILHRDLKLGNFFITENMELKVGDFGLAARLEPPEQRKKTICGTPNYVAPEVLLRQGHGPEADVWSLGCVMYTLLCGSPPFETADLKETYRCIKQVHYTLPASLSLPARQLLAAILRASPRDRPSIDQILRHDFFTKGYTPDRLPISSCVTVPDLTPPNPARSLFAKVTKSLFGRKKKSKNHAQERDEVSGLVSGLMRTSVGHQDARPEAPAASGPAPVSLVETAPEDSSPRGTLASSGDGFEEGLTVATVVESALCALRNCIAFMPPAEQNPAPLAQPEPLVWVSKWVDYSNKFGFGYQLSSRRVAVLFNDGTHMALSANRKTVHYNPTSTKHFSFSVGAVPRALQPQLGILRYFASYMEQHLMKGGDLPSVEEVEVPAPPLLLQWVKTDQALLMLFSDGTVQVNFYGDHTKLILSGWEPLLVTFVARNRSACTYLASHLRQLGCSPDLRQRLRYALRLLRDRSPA", "assay": "Inhibition of recombinant human Plk3 (19 to 301 residues) assessed as residual activity at 10 uM using casein as substrate incubated for 40 mins in presence of [gamma-33P]ATP at Km concentration by radiometric assay relative to control"}, "[17]": {"species": "Homo sapiens", "assay": "Inhibition of recombinant human PRAK 5 R291E mutant assessed as residual activity at 10 uM using KKLRRTLSVA as substrate incubated for 40 mins in presence of [gamma-33P]ATP at Km concentration by radiometric assay relative to control"}, "[18]": {"target": "Rho-associated protein kinase 1 (Homo sapiens) (UniProt Q13464)", "assay": "Inhibition of recombinant human ROCK1 (17 to 535 residues) assessed as residual activity at 10 uM using KEAKEKRQEQIAKR as substrate incubated for 40 mins in presence of [gamma-33P]ATP at Km concentration by radiometric assay relative to control"}, "[19]": {"target": "Tyrosine-protein kinase receptor TYRO3 (Homo sapiens) (UniProt Q06418)", "assay": "Inhibition of recombinant human RSE (451 to end residues) assessed as residual activity at 10 uM using KVEKIGEGTYGVV as substrate incubated for 40 mins in presence of [gamma-33P]ATP at Km concentration by scintillation counting method relative to control"}, "[20]": {"target": "Mitogen-activated protein kinase kinase kinase 7 (Homo sapiens) (UniProt O43318)", "assay": "Inhibition of recombinant human TAK1 (1 to 303 residues) assessed as residual activity at 10 uM using casein as substrate incubated for 40 mins in presence of [gamma-33P]ATP at Km concentration by radiometric assay relative to control"}, "[21]": {"target": "PI3K p110 beta/p85 alpha (Homo sapiens) (UniProt P27986+P42338)", "assay": "Inhibition of recombinant full length human PI3K p110beta/p85alpha assessed as residual activity at 10 uM incubated for 40 mins in presence of [gamma-33P]ATP at Km concentration by radiometric assay relative to control", "type": "protein-complex assay"}, "[22]": {"species": "Homo sapiens", "assay": "Inhibition of recombinant full length human PI3K p110delta/p85alpha N253S mutant assessed as residual activity at 10 uM incubated for 40 mins in presence of [gamma-33P]ATP at Km concentration by radiometric assay relative to control"}},
  "data": [
    {"smiles": "COc1ccc2c(CCNc3nc(NCc4ccc(=O)[nH]c4)c4nc[nH]c4n3)c[nH]c2c1", "values": [
      {"measurement": "t1/2", "setting": "[1]", "result": 42, "unit": "min"},
      {"measurement": "Ki", "setting": "[2]", "result": 9.62, "unit": "µM"},
      {"measurement": "IC50", "setting": "[3]", "result": 15, "unit": "µM"},
      {"measurement": "IC50", "setting": "[4]", "result": 0.75, "unit": "µM"},
      {"measurement": "Activity", "setting": "[5]", "result": 46, "unit": "%"},
      {"measurement": "Activity", "setting": "[6]", "result": 82, "unit": "%"},
      {"measurement": "Activity", "setting": "[7]", "result": 6, "unit": "%"},
      {"measurement": "Activity", "setting": "[8]", "result": -3, "unit": "%"},
      {"measurement": "Activity", "setting": "[9]", "result": 69, "unit": "%"},
      {"measurement": "Activity", "setting": "[10]", "result": 60, "unit": "%"},
      {"measurement": "Activity", "setting": "[11]", "result": 86, "unit": "%"},
      {"measurement": "Activity", "setting": "[12]", "result": 82, "unit": "%"},
      {"measurement": "Activity", "setting": "[13]", "result": 94, "unit": "%"},
      {"measurement": "Activity", "setting": "[14]", "result": 84, "unit": "%"},
      {"measurement": "Activity", "setting": "[15]", "result": 97, "unit": "%"},
      {"measurement": "Activity", "setting": "[16]", "result": 109, "unit": "%"},
      {"measurement": "Activity", "setting": "[17]", "result": 87, "unit": "%"},
      {"measurement": "Activity", "setting": "[18]", "result": 91, "unit": "%"},
      {"measurement": "Activity", "setting": "[19]", "result": 91, "unit": "%"},
      {"measurement": "Activity", "setting": "[20]", "result": 66, "unit": "%"},
      {"measurement": "Activity", "setting": "[21]", "result": 93, "unit": "%"},
      {"measurement": "Activity", "setting": "[22]", "result": 95, "unit": "%"}
    ]}
  ]
}
